HSP90 refold inh: HSP90 inhibitors, primary screen, cell lysate, luminescence; Heat shock protein HSP 90 (rabbit reticulocyte lysate; luciferase refolding); inhibition, % at 5.6 µM; Rabbit reticulocyte lysate, luciferase refolding luminescence, 3 h; AID 1789, 2009; 290,000 tested, 0.91% active;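 active means inhibition above the screen-wide mean plus 3 SD, computed separately per campaign, cut at about 16% in these data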;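 further: inhibitors lower the luminescence because luciferase stays unfolded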
STAT3 blocker: IL-6 driven STAT3 reporter inhibitors, primary screen, U3A cells, luciferase, luminescence, MLSCN library; 190,000 tested, 0.89% active; AID 862, 2007; inhibition, % at 5.5 µM; IL-6 STAT3-luciferase reporter; host cell line lacks STAT1;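 active means inhibition above the mean inhibition across all screened compounds plus 3 SD, cut at about 44% in these data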
STAT3 activator: IL-6 driven STAT3 reporter potentiators, primary screen, U3A cells, luciferase, luminescence, MLSCN library; IL-6 STAT3-luciferase reporter; 100% = signal with IL-6 EC80 alone; activation (% of control), % at 5.6 µM; 190,000 tested, 0.91% active; AID 871, 2007;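 active means activation above the screen-wide mean of compound activation plus 3 SD, cut at about 130% in these data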
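Test system: human U3A cells carrying STAT3-luciferase construct; control set: IL-6-only wells as 100% reference; timing: compound pre-incubation 1 h before IL-6, then 6 h stimulation at 37 °C; also added: IL-6 stimulus at 33 ng/mL final; evaluation: % activation versus median of IL-6-stimulated wells; detection: reporter luminescence signal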
STAT1 inh: STAT1 signaling inhibitors, primary screen, cell-based, HTS, luciferase reporter. NIH 3T3 STAT1-luciferase reporter, IFN-gamma, luminescence. inhibition, % at 5.5 µM. 200,000 tested, 0.35% active;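 active means inhibition above a set limit, the mean inhibition across all tested compounds plus 3 SD, cut at about 34% in these data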
PPC-1+TRAIL kill: compounds killing PPC-1 cancer cells with TRAIL present, primary screen, TRAIL potentiator project, ATPLite luminescence, uHTS. PPC-1 cells + TRAIL, ATPLite viability luminescence. cell killing (% activity), % at 4 µM or 5 µM. 220,000 tested, 0.41% active;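 active means cell killing above 50% in the first pass at 4 µM, then a duplicate retest at 5 µM averaging 50% or more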
C8 TRAIL sens: viability loss with TRAIL in NB7+C8 cells, primary screen, TRAIL sensitizer project, cell-based, ATPlite luminescence | inhibition (viability loss, TRAIL sensitization), % at 10 µM | 360,000 tested, 1% active;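 active means compounds causing at least 50% loss of cell viability in the single-dose screen, relative to plate controls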
HSP90 inh confirm: HSP90 inhibitors, confirmation, cell lysate, luminescence | shares compounds with HSP90 refold inh | rabbit reticulocyte lysate, luciferase refolding luminescence, 3 h | inhibition, % at 5.9 µM | 2,300 tested, 64% active; in the data active means inhibition above about 18%
FLuc counter: firefly luciferase inhibitors, HSP90 counter-screen, confirmation, artefact control for HSP90 inhibitor project, biochemical, luminescence, triplicate; purified native firefly luciferase; AID 1847, 2009; shares compounds with HSP90 refold inh; inhibition, % at 5.9 µM; 2,300 tested, 48% active;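 active means inhibition above the mean inhibition of all tested sample wells plus 3 SD, cut at about 10% in these data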
Target sequence (P08659 whole entry, looked up): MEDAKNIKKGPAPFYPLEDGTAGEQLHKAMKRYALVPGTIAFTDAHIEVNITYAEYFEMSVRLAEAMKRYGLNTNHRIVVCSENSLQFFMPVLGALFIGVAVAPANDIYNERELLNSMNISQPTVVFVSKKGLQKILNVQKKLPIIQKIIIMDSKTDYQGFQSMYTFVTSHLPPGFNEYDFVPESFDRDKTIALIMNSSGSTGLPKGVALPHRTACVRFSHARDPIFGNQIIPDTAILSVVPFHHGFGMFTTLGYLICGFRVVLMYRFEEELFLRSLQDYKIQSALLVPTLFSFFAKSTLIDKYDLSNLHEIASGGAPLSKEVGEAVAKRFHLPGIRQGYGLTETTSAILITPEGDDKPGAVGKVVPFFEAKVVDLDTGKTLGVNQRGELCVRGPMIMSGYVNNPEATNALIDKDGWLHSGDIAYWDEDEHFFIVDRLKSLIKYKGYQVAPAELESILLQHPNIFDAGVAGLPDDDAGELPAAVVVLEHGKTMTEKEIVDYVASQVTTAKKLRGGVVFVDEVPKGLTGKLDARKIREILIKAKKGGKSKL
A number is an active result; n = inactive; x = not tested or not shown. An excerpt weighted towards active compounds, which were near 2.3% of everything screened.

SMILES	HSP90 refold inh	STAT3 blocker	STAT3 activator	STAT1 inh	PPC-1+TRAIL kill	C8 TRAIL sens	HSP90 inh confirm	FLuc counter
O=C(O)CCCNc1cc(N2CCC3(CC2)OCCO3)c2noc3c2c1C(=O)c1ccccc1-3	31	n	n	n	n	x	30	29
CCC(=O)Nc1cc(C(=O)OCC(=O)c2ccccc2)ccc1C	20	n	n	n	n	n	45	n
C/C(=N/NC(=O)c1ccccn1)c1ccc(O)cc1	20	x	x	x	n	n	n	n
O=S(=O)(O)c1cccc(N=Nc2c(O)ccc3ccccc23)c1	33	x	x	x	n	n	34	n
CCC(=O)Nc1cc(C(=O)OCC(=O)c2ccccc2Cl)ccc1C	n	n	n	n	n	n	x	x
O=S(=O)(Nc1cccc(-c2ccc(N3CCCCCC3)nn2)c1)c1ccc(C(F)(F)F)cc1	n	x	x	x	x	n	x	x
Fc1cccc(/C=N/Nc2nncc3ccccc23)c1	29	x	x	x	x	84	51	41
CCOC(=O)N1CCN(C(=O)C2CCCN(S(=O)(=O)c3cc(C)ccc3OC)C2)CC1 (centres undefined)	n	n	n	n	n	n	x	x
Cc1ccc(S(=O)(=O)NC2=C(N3CCN(Cc4ccccc4)CC3)C(=O)c3ccccc3C2=O)cc1	n	n	n	n	n	n	x	x
CC(C)(C)NC(=S)NCc1ccncc1	23.1	n	n	n	n	n	n	n
CCCCn1c(NC(=O)c2ccc(Br)o2)c(S(=O)(=O)c2ccccc2)c2nc3ccccc3nc21	34	n	n	n	n	n	n	n
COc1ccc(C(=O)Nc2ccc3c(c2)C(=O)c2ccccc2C3=O)cc1OC	n	n	n	n	n	n	x	x
N#Cc1cc2ccccc2nc1N	20	n	n	n	n	n	n	n
COc1ccccc1N1C(=NC(=O)CCc2ccccc2)SC2CS(=O)(=O)CC21 (centres undefined)	n	x	x	x	x	n	x	x
O=C(CCc1nnc2ccc(N3CCC4(CC3)OCCO4)nn12)N1CCCCC1	n	x	x	x	x	n	x	x
CCN(CC)CCn1c(=S)[nH]c2ccc(Cl)cc2c1=O	45	n	n	n	n	n	n	n
COc1ccc(/C=N/Nc2ncccc2[N+](=O)[O-])c(OC)c1	51	74	n	57	n	n	70	62
Cc1cc(NC(=O)c2ccc(F)cc2)no1	n	x	x	x	x	n	x	x
c1ccc(-n2cnc3cc(NCc4ccccn4)ccc32)cc1	18.1	n	n	n	n	n	18.4	n
COc1ccccc1C1CCN(Cc2ccc(Cl)cc2Cl)CC1	17	x	x	x	x	n	n	n
O=C(CN1C(=O)c2ccccc2S1(=O)=O)c1ccc(Cl)cc1Cl	88.6	x	x	x	x	67.3	91.2	28.6
COc1ccc(C(CCN)c2ccc3c(c2)OCO3)cc1 (centres undefined)	n	x	x	x	x	n	x	x
CC(C)SCC(=O)Nc1ncc2c(n1)-c1ccccc1CC2	n	n	n	n	n	n	x	x
CCCc1nn(-c2ccccc2)c2c1C(c1cccs1)C(C#N)=C(N)O2 (centres undefined)	n	n	n	n	n	n	x	x
Cc1cccc2c3nc4ccccc4nc3n(CCCN3C(=O)c4ccccc4C3=O)c12	25	n	n	n	n	n	n	n
SMILES	HSP90 refold inh	STAT3 blocker	STAT3 activator	STAT1 inh	PPC-1+TRAIL kill	C8 TRAIL sens	HSP90 inh confirm	FLuc counter
C=CCn1c(C)cc(C2=NNC(=Nc3ccc(C)cc3)SC2)c1C	n	n	n	n	n	n	x	x
CCOc1ccc(N=c2cc(-c3ccc(OC)cc3)oc3ccccc23)cc1	n	n	n	n	n	n	x	x
C=CCN(CC=C)C(=S)Nc1ccc2nsnc2c1	31	n	n	n	n	n	n	n
CC(C)(C)c1ccc(-c2noc(CCC(=O)Nc3cccnc3)n2)cc1	45	x	x	x	x	50	n	n
CCCn1c(/N=C/c2ccccc2O)nc2ccccc21	n	n	n	n	n	n	x	x
COc1cccc(/C=N/NC(=O)c2ccc(-c3ccccc3)cc2)c1O	n	n	n	n	n	n	x	x
Cc1cc2ccccc2n1CCNC(=O)c1ccc(Br)o1	17	x	x	n	n	n	n	n
O=C1N/C(=C\c2nc3ccccc3s2)c2ccccc21	21	x	x	x	n	x	53	25
CN1N=C2c3ccccc3CCCC2C1c1ccc(F)cc1 (centres undefined)	18	x	x	x	n	n	n	n
Clc1ccc(-n2ncc3c(NCCN4CCOCC4)ncnc32)cc1	44.2	n	n	n	n	n	50.1	41.8
O=C(c1cccc(Cl)c1)N1CCN(C(=O)c2ccco2)CC1	n	n	n	n	n	n	x	x
Cc1ccc(NC(=O)Nc2cccs2)cc1	n	n	n	n	n	n	x	x
CC(C)N(C(=O)Nc1ccc2nsnc2c1)C(C)C	29	n	n	n	n	x	n	n
COc1cc(OC)cc(C(=O)NCC(=O)OCC(=O)Nc2cc(S(C)(=O)=O)ccc2Cl)c1	27	x	x	x	n	n	n	n
O=C(O)c1ccc(N/N=C/c2c[nH]c3ccccc23)cc1	82	x	x	x	x	n	89	86
Cc1cc(Br)ccc1NC(=O)C1CCN(C(=O)c2ccco2)CC1	75	x	x	x	x	n	n	n
O=C(NCCc1nnc2ccc(NCc3ccc(Cl)cc3)nn12)c1ccccc1	20	n	n	n	n	n	n	n
COc1ccc(C)cc1S(=O)(=O)N1CCCC(C(=O)N2CCN(c3ccccc3)CC2)C1 (centres undefined)	22	x	x	x	x	n	n	n
Cc1ccc(C23CC4CC(CC(C(=O)OCC(=O)NC5CCS(=O)(=O)C5)(C4)C2)C3)cc1 (centres undefined)	n	n	n	n	n	n	x	x
CCO[C@H]1OC(C(=O)N2CCN(C)CC2)=C[C@@H](c2csc3ccccc23)[C@@H]1CCCO	18	x	x	n	n	n	n	n
COc1cc(/C=C2\CC(C(C)(C)C)C/C(=C\c3cc(OC)c(OC)c(OC)c3)C2=O)cc(OC)c1OC (centres undefined)	19	x	x	x	x	n	20	n
O=C(Nc1ccc2ccccc2n1)c1ccccc1Cl	n	x	x	x	x	n	x	x
CCC(C)NC(=O)c1oc2ccc(S(=O)(=O)N3CCC4(CC3)OCCO4)cc2c1C (centres undefined)	n	x	x	x	x	n	x	x
COc1cccc(-c2cc(C(=O)N3CCOCC3)no2)c1	18.5	x	x	x	x	n	18.6	n
O=C(CNS(=O)(=O)c1ccc(Br)s1)NCc1ccccc1	17	x	x	x	x	n	n	n
CN(c1ccc(C(=O)N2CCN(Cc3ccccc3)CC2)cc1)S(=O)(=O)c1ccccc1	n	x	x	x	x	n	x	x
Cc1oc(-c2ccc(-c3ccccc3)cc2)nc1CN(CCO)C(C)C	85	x	x	x	x	n	94	21

Bioassay records: PubChem BioAssay, several laboratories
